Source: PubChem BioAssay
HCT116 bCat-KO: beta-catenin-lacking colon tumor cell growth suppression | HCT116 beta-catenin knockout viability, CellTiter-Glo, 60 h; hits give low values | 140,000 tested, 1.5% active | AID 818 | viability, % at 10 µM;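 active = viability at or under a set limit, the compound median less 4 SD, cut at about 6% in these data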;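 also: 0% = Hyamine 1622 control at 20 µM and 100% = untreated cell control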
HCT116 PTEN-null: suppresses growth of cells with PTEN deletion | HCT116 PTEN-null viability, CellTiter-Glo, 60 h; hits give low values | viability, % at 10 µM | 140,000 tested, 1.2% active | AID 827;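 active = viability at or below a set limit, 4 SD under the median of all tested compounds, cut at about 3.7% in these data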;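 also: PTEN knockout HCT116 line with beta catenin targeted HCT116 as companion control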
TNAP inh hi DEA: blocks human TNAP under high phosphate acceptor concentration; inhibition, % at 20 µM; 200,000 tested, 0.03% active; P05186; purified TNAP, CDP-star luminescence, 1 M DEA;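 active = over 50% inhibition of tissue-nonspecific alkaline phosphatase at 20 µM in the single-dose screen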;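 also: plate controls were DMSO wells for no effect and EDTA-quenched wells as full inhibition for full effect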
Target sequence (P05186 whole entry, looked up): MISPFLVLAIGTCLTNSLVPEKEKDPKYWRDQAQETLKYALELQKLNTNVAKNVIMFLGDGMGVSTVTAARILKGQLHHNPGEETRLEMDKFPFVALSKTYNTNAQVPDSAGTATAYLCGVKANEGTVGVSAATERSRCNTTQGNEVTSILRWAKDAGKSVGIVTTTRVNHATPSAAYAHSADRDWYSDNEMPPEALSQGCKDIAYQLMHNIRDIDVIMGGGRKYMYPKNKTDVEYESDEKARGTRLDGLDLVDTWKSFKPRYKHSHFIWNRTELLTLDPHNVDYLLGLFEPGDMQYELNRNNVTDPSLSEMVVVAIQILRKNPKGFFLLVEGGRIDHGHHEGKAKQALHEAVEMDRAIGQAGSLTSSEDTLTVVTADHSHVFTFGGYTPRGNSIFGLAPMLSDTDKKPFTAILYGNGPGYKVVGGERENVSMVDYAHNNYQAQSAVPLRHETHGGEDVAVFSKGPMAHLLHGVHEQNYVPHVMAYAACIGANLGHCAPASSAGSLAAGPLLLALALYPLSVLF
L major viab: Leishmania major promastigote growth inhibition; Leishmania major promastigotes, resazurin fluorescence viability; inhibition, % at 10 µM; 200,000 tested, 9% active; AID 1063; in the data active = inhibition above about 50%;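 also: promastigotes grown with compound for 44 hours at 28 °C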
TNAP inh noacc: blocks human TNAP activity with no phosphate acceptor present | P05186 | purified TNAP, CDP-star luminescence, 30 min | inhibition, % at 20 µM | 200,000 tested, 0.26% active | AID 1012;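 active = tissue-nonspecific alkaline phosphatase inhibition above about 50% at 20 µM in the single-dose screen, limit read from the data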;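 also: 0% = DMSO negative control and 100% = EDTA positive control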
TNAP act hi DEA: TNAP (human) activation, high acceptor. purified TNAP, CDP-star luminescence, 1 M DEA, 30 min; hits give high values; 0 = EDTA background, 1 = DMSO-only activity. AID 1136. P05186. activation factor at 20 µM. 200,000 tested, under 10 active;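 active = activation factor at least 2 at 20 µM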
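Control set: EDTA negative control, DMSO positive control / Assay system: human TNAP / Quantity: TNAP 1/800 final / Evaluation: TNAP activation factor scaled between EDTA and DMSO control wells / Measured by: luminescent substrate turnover signal / Compound dosing: one dose, 20 µM / Times: 30 min enzyme reaction at room temperature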
An asterisk follows results filed as active; . = no result given. Shown are actives, neighbours in structure and some others; about 9.6% of the full set was active somewhere.

SMILES	HCT116 bCat-KO	HCT116 PTEN-null	TNAP inh hi DEA	L major viab	TNAP inh noacc	TNAP act hi DEA
COc1ccc(/C(N)=N/OC(=O)CCCN2C(=O)c3ccccc3C2=O)cc1OC	.	.	-3	-7	-10	1
Cc1ccccc1C(=O)N1CCN(c2ccc(NC(=O)c3ccco3)cc2Cl)CC1	51	71	-4	99*	-12	1
CC1CCCCN1CC(=O)Nc1ccc(N2CCCCCC2)cc1 (stereo unspecified)	.	.	-2	25	-4	1
CN(C)N1C(=O)CC(N2CCCCC2)C1=O (stereo unspecified)	.	.	-5	-2	1	1
Cc1ccc(Cn2ccc(NC(=O)c3cc(-c4cccc(Cl)c4)on3)n2)cc1	89	87	1	76*	-13	1
OC1CCN(c2c3c(nc4cc(-c5cccc(F)c5)nn24)CCCC3)CC1	74	61	-2	13	-7	1
CN(c1ncc(C(F)(F)F)cc1Cl)N1C(=O)c2cccc([N+](=O)[O-])c2C1=O	.	.	-5	-5	-18	1.1
CN(C(=O)CSc1nc(N)c2c3c(sc2n1)CSC(C)(C)C3)c1ccccc1	102	112	-2	35	-11	1
CC1=Cc2ccccc2C(C#N)N1C(=O)c1ccccc1 (stereo unspecified)	13	14	-6	11	0	1.1
CSc1nnc(C)c(=O)n1COC(=O)COc1ccc(Cl)cc1Cl	.	.	-3	-6	-13	1
Cc1ccc(C)c(N2CCN(C(=O)Cc3ccc(-n4c(=O)[nH]c5ccsc5c4=O)cc3)CC2)c1	89	78	-2	51*	-10	1
CCN(CC)S(=O)(=O)c1ccc(C(=O)NC(=S)N(CCC#N)Cc2cccnc2)cc1	.	.	-2	-5	-7	1
COc1cc([N+](=O)[O-])cc2sc(NC(=O)C3CC3)nc12	.	.	5	-11	-6	1
O=C(NC1=C(Nc2ccc(F)cc2)C(=O)c2ccccc2C1=O)c1ccc(Cl)cc1	49	60	16	96*	9	0.8
CCCN(Cc1ccc(N(CC)CC)cc1)CC1CC1	74	73	-1	76*	0	1
CC(C)(C)CC(=O)Nc1cc(S(=O)(=O)N2CCCCCC2)ccc1Cl	89	88	2	5	-16	1
CCC(=Nc1ccccc1OC)C1=C(O)CC(c2ccccc2)CC1=O (stereo unspecified)	.	.	-2	53*	-12	1
COc1cc(CN(C2CCCCC2)S(=O)(=O)c2ccc(S(=O)(=O)N(C)C3CCCCC3)cc2)cc(OC)c1OC	88	94	3	93*	13	1
Cn1c(NCC(O)CO)nc2c1c(=O)n(Cc1ccc(Cl)c(Cl)c1)c(=O)n2C (stereo unspecified)	97	86	-4	73*	-10	1
CCOC(=O)c1c(C)nc2sc(C(=O)Nc3ccccc3)c(N)c2c1-c1ccc(OC)cc1	22	21	-12	97*	-20	1.1
COc1ccc(-c2cn3c(C)c(C(=O)Nc4cccc(C)n4)sc3n2)cc1	88	86	-2	96*	-2	1
Cn1c(SCC(=O)N/N=C/c2ccc([N+](=O)[O-])s2)nnc1-c1ccc(Cl)cc1	1.9*	1.6*	5	100*	9	0.9
O=C(/C=C/c1ccccc1)Nn1cnnc1	96	92	-8	-5	2	1.1
COc1ccc(Cn2c(=O)[nH]c3cc(C(=O)NCCCN4CCCCCC4)ccc3c2=O)cc1	.	.	-1	-7	-5	1
CCC/C(O)=C1\C(=O)CC(c2ccccc2)CC1=NCCc1c(C)[nH]c2ccc(C)cc12 (stereo unspecified)	77	71	0	58*	-1	1
SMILES	HCT116 bCat-KO	HCT116 PTEN-null	TNAP inh hi DEA	L major viab	TNAP inh noacc	TNAP act hi DEA
COc1ccccc1NC(=O)c1ccc(NS(=O)(=O)c2ccc(F)c(F)c2F)cc1	94	87	-6	66*	-6	1.1
COc1ccc(N2CCN(C(CNS(=O)(=O)c3cc(F)ccc3F)c3cccnc3)CC2)cc1 (stereo unspecified)	93	96	-1	99*	-8	1
Cc1ccc(C(=O)CSc2ccc(-c3cccnc3)nn2)cc1	.	.	0	-1	-5	1
CCCCOC(=O)N/N=C/C=C/c1ccccc1	93	86	-4	-5	-12	1
CN(C)S(=O)(=O)c1cccc(NC(=O)CSc2nc3ccccc3n2-c2ccccc2)c1	14	13	-11	9	-12	1.1
COc1cc(NC(=O)COC(=O)c2n[nH]c3ccccc23)c(C)cc1[N+](=O)[O-]	.	.	-5	2	-10	1.1
COC(=O)CNC(=S)NC(=O)c1ccc(C(C)(C)C)cc1	.	.	3	1	-193	1
O=c1cc(NS(=O)(=O)c2ccccc2)nc(SCc2c(Cl)cccc2Cl)[nH]1	97	97	-5	69*	-2	1.1
O=C1C2CC=CCC2C(=O)N1c1n[nH]c(-c2ccccc2)n1 (stereo unspecified)	96	105	2	1	97*	1
CCc1c(C)nc2cc(-c3cc(OC)cc(OC)c3)nn2c1N1CCCC1	78	69	5	26	1	0.9
CCC(C)(C)n1nnnc1C(c1ccc2ncccc2c1)N1CCN(Cc2ccc3c(c2)OCO3)CC1 (stereo unspecified)	70	65	-5	99*	-10	1
Fc1ccc(C2C3=C(Nc4ncnn42)c2ccccc2OC3c2ccncc2)cc1 (stereo unspecified)	81	72	-8	18	-11	1.1
COCCn1c(SCC(=O)Nc2cccc(C)c2)nnc1C(C)C	102	107	-3	91*	-13	1
O=C(Nc1ccccc1-c1nnn(CC(=O)N2CCc3ccccc3C2)n1)C1CCC1	86	75	0	-3	-6	1
Cc1cccc(OCC(=O)NC2CCCc3ccccc32)c1C (stereo unspecified)	56	58	-5	61*	0	1.1
COc1cccc(C2CC(c3c(-c4ccccc4)c4cc(Cl)ccc4[nH]c3=O)=NN2S(C)(=O)=O)c1OC (stereo unspecified)	55	37	-3	100*	5	1
CC1(C)Cc2c(c(-c3ccco3)nc3sc4c(NCC5CCCO5)ncnc4c23)CO1 (stereo unspecified)	81	73	1	-1	-9	1
COc1ccc(NC(=S)N2CCC(c3nc4ccccc4o3)CC2)c(OC)c1	.	.	0	-8	-4	1
O=S(=O)(N1CCCCC1)n1c(Cc2ccccc2)nc2ccccc21	74	73	-2	54*	-17	1
CCN(c1ccc(NC(=O)CCNC(=O)c2ccco2)cc1)C(C)C	95	99	3	54*	-6	1
CC12CC3CC(C)(C1)CC(NCc1ccncc1)(C3)C2	.	.	-2	82*	-10	1
CCN(CC)N=Nc1ccc(C(=O)O)cc1	94	93	-1	69*	-20	1
O=C(Cn1c(=O)n(-c2ccccc2)c(=O)c2sccc21)NCc1ccccc1	.	.	-6	0	-13	1.1
CN1Cc2cccc3c2C(Cc2ccccc2S3)C1 (stereo unspecified)	81	78	3	57*	-7	1
